For three compounds, IC50 results are on record in ChEMBL document CHEMBL3286120, “Design and synthesis of novel soluble 2,5-diketopiperazine derivatives as potential anticancer agents” (Eur J Med Chem, 2014).

The subject of one assay is NCI-H1975. Kind of assay: Cytotoxicity against human NCI-H1975 cells assessed as reduction in cell viability after 72 hrs by CCK8 assay. The class given is functional, cell-based. Conditions: nci-h1975; call rule not given here. In outline: (§1)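 Cells kept in RPMI or DMEM with 10% FBS and 1% penicillin/streptomycin at 37 °C in 5% CO2. Seeded at 400-800 cells/well in 384-well plates and exposed to varying compound concentrations, with solution-only control, for 72 h. CCK8 reagent added, then absorbance read at 450 nm. Plinabulin and TSA were positive controls. Mean SD of three experiments.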
On to `C=CCn1c(=O)/c(=C\c2cc(OC)c(OC)c(OC)c2)[nH]c(=O)/c1=C\c1ccccc1`, for which the IC50 entry is listed as “Not Active”.
On the same count and under the same terms, to `C=CCn1c(=O)/c(=C\c2cccc(Br)c2)[nH]c(=O)/c1=C\c1cccc(Br)c1` belongs “Not Active”; to `C=CCn1c(=O)/c(=C\c2cc(OC)c(OC)c(OC)c2)[nH]c(=O)/c1=C\c1cccc(Br)c1`, “Not Active”.

Another assay relates to U-937. Kind of assay: Cytotoxicity against human U937 cells assessed as reduction in cell viability after 72 hrs by CCK8 assay. The class given is functional, cell-based. Conditions: u-937. A digest of the protocol:
as §1
Regarding `C=CCn1c(=O)/c(=C\c2cc(OC)c(OC)c(OC)c2)[nH]c(=O)/c1=C\c1ccccc1`, the IC50 result is “Not Active”.
Regarding `C=CCn1c(=O)/c(=C\c2cccc(Br)c2)[nH]c(=O)/c1=C\c1cccc(Br)c1`, the IC50 entry is listed as “Not Active”.
On the same count and under the same terms, then `C=CCn1c(=O)/c(=C\c2cc(OC)c(OC)c(OC)c2)[nH]c(=O)/c1=C\c1cccc(Br)c1`, with “Not Active”.

System in a further assay: not listed separately
Kind of assay: Cytotoxicity against human HuH7 cells assessed as reduction in cell viability after 72 hrs by CCK8 assay. The class given is functional, cell-based, Huh-7. Particulars: huh-7. A digest of the protocol: as §1
For the compound `C=CCn1c(=O)/c(=C\c2cc(OC)c(OC)c(OC)c2)[nH]c(=O)/c1=C\c1ccccc1`, the IC50 entry is “Not Active”.
In the case of `C=CCn1c(=O)/c(=C\c2cccc(Br)c2)[nH]c(=O)/c1=C\c1cccc(Br)c1`, the IC50 result is listed as “Not Active”.
With `C=CCn1c(=O)/c(=C\c2cc(OC)c(OC)c(OC)c2)[nH]c(=O)/c1=C\c1cccc(Br)c1`, the IC50 result is reported as “Not Active”.

A further assay concerns HeLa. Kind of assay: Cytotoxicity against human HeLa cells assessed as reduction in cell viability after 72 hrs by CCK8 assay. The class given is functional, cell-based. Particulars: hela. A digest of the protocol: as §1
For `C=CCn1c(=O)/c(=C\c2cc(OC)c(OC)c(OC)c2)[nH]c(=O)/c1=C\c1ccccc1`, the IC50 entry is listed as “Not Active”.
Same read-out and setting: to `C=CCn1c(=O)/c(=C\c2cccc(Br)c2)[nH]c(=O)/c1=C\c1cccc(Br)c1` belongs “Not Active”; to `C=CCn1c(=O)/c(=C\c2cc(OC)c(OC)c(OC)c2)[nH]c(=O)/c1=C\c1cccc(Br)c1`, “Not Active”.

The subject of a further assay is MCF7. Kind of assay: Cytotoxicity against human MCF7 cells assessed as reduction in cell viability after 72 hrs by CCK8 assay. The class given is functional, cell-based. Particulars: mcf7. In outline:
as §1
For `C=CCn1c(=O)/c(=C\c2cc(OC)c(OC)c(OC)c2)[nH]c(=O)/c1=C\c1ccccc1`, the IC50 result is given as “Not Active”.
Consider `C=CCn1c(=O)/c(=C\c2cccc(Br)c2)[nH]c(=O)/c1=C\c1cccc(Br)c1`, for which the IC50 result is “Not Active”.
Still for that read-out and setting: to `C=CCn1c(=O)/c(=C\c2cc(OC)c(OC)c(OC)c2)[nH]c(=O)/c1=C\c1cccc(Br)c1` belongs “Not Active”.

For a further assay, the system named is K562. Kind of assay: Cytotoxicity against human K562 cells assessed as reduction in cell viability after 72 hrs by CCK8 assay. The class given is functional, cell-based. Conditions: k562. In outline:
as §1
For the compound `C=CCn1c(=O)/c(=C\c2cc(OC)c(OC)c(OC)c2)[nH]c(=O)/c1=C\c1ccccc1`, the IC50 result was “Not Active”.
With `C=CCn1c(=O)/c(=C\c2cccc(Br)c2)[nH]c(=O)/c1=C\c1cccc(Br)c1`, the IC50 result is recorded as “Not Active”.
On to `C=CCn1c(=O)/c(=C\c2cc(OC)c(OC)c(OC)c2)[nH]c(=O)/c1=C\c1cccc(Br)c1`, for which the IC50 entry is on record as “Not Active”.

In another assay the test system is HL-60. Put plainly: Cytotoxicity against human HL60 cells assessed as reduction in cell viability after 72 hrs by CCK8 assay. The class given is functional, cell-based. Conditions: hl-60. In outline: as §1
On to `C=CCn1c(=O)/c(=C\c2cc(OC)c(OC)c(OC)c2)[nH]c(=O)/c1=C\c1ccccc1`, for which the IC50 result is reported as “Not Active”.
Regarding `C=CCn1c(=O)/c(=C\c2cccc(Br)c2)[nH]c(=O)/c1=C\c1cccc(Br)c1`, the IC50 result is reported as “Not Active”.
On the same count and under the same terms, then `C=CCn1c(=O)/c(=C\c2cc(OC)c(OC)c(OC)c2)[nH]c(=O)/c1=C\c1cccc(Br)c1`, with “Not Active”.

The subject of the next assay is MOLT-4. Put plainly: Cytotoxicity against human MOLT4 cells assessed as reduction in cell viability after 72 hrs by CCK8 assay. The class given is functional, cell-based. Conditions: molt-4. A digest of the protocol: as §1
On to `C=CCn1c(=O)/c(=C\c2cc(OC)c(OC)c(OC)c2)[nH]c(=O)/c1=C\c1ccccc1`, for which the IC50 result was “Not Active”.
Same read-out and setting: to `C=CCn1c(=O)/c(=C\c2cccc(Br)c2)[nH]c(=O)/c1=C\c1cccc(Br)c1` belongs “Not Active”.
Consider `C=CCn1c(=O)/c(=C\c2cc(OC)c(OC)c(OC)c2)[nH]c(=O)/c1=C\c1cccc(Br)c1`, for which the IC50 entry is on record as “Not Active”.

For another assay, the system named is A549. Kind of assay: Cytotoxicity against human A549 cells assessed as reduction in cell viability after 72 hrs by CCK8 assay. The class given is functional, cell-based. Conditions: a549. In outline: as §1
As to `C=CCn1c(=O)/c(=C\c2cc(OC)c(OC)c(OC)c2)[nH]c(=O)/c1=C\c1ccccc1`, the IC50 result is given as “Not Active”.
As to `C=CCn1c(=O)/c(=C\c2cccc(Br)c2)[nH]c(=O)/c1=C\c1cccc(Br)c1`, the IC50 result is listed as “Not Active”.
For `C=CCn1c(=O)/c(=C\c2cc(OC)c(OC)c(OC)c2)[nH]c(=O)/c1=C\c1cccc(Br)c1`, the IC50 result is listed as “Not Active”.

System in another assay: not listed separately
Put plainly: Cytotoxicity against human BGC823 cells assessed as reduction in cell viability after 72 hrs by CCK8 assay. The class given is functional, cell-based, BGC-823. Conditions: bgc-823. In outline: as §1
Turning to `C=CCn1c(=O)/c(=C\c2cc(OC)c(OC)c(OC)c2)[nH]c(=O)/c1=C\c1ccccc1`, the IC50 result is “Not Active”.
With `C=CCn1c(=O)/c(=C\c2cccc(Br)c2)[nH]c(=O)/c1=C\c1cccc(Br)c1`, the IC50 entry is given as “Not Active”.
Same read-out and setting: then `C=CCn1c(=O)/c(=C\c2cc(OC)c(OC)c(OC)c2)[nH]c(=O)/c1=C\c1cccc(Br)c1`, with “Not Active”.
